Results published in ChEMBL document CHEMBL1155930, “Novel dimeric aryldiketo containing inhibitors of HIV-1 integrase: effects of the phenyl substituent and the linker orientation” (Bioorg Med Chem, 2008).

What was measured:
[1] = molecular target: T1, Human immunodeficiency virus type 1 integrase (Human immunodeficiency virus 1, UniProt Q7ZJM1); experiment: Inhibition of wild-type HIV1 integrase 3'-processing activity using [32P]-labeled linear oligonucleotide substrate by polyacrylamide gel electrophoresis
Summary of the method: (§1)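 Wild-type IN (final 200 nM) preincubated with inhibitor for 30 min at 30 °C in buffer containing 50 mM NaCl, 1 mM HEPES pH 7.5, 50 μM EDTA, 50 μM DTT, 10% glycerol, 7.5 mM MnCl2, 0.1 mg/mL BSA, 10 mM 2-mercaptoethanol, 10% DMSO, 25 mM MOPS pH 7.2. Then 20 nM 5'-32P-labeled annealed 21-mer duplex added, 1 h more. Quenched with formamide loading dye. IC50 from log concentration vs percent inhibition.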

[2] = molecular target: T1, Human immunodeficiency virus type 1 integrase; experiment: Inhibition of wild-type HIV1 integrase strand transfer activity using [32P]-labeled linear oligonucleotide substrate by polyacrylamide gel electrophoresis; summary of the method: as §1

T1 sequence (Q7ZJM1 whole entry): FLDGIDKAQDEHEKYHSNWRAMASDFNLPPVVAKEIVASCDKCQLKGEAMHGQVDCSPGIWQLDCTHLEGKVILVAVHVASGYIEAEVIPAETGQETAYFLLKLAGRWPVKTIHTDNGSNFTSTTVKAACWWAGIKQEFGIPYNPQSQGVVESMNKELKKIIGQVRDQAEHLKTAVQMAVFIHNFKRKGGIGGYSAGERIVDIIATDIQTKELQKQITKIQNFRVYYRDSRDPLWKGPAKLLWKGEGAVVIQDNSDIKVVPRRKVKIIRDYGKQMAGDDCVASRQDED

SMILES | IC50 [1] [µM] | IC50 [2] [µM]
O=C(CC(=O)c1cccc(OCc2ccccc2)c1)C(=O)N1CCN(C(=O)C(=O)CC(=O)c2cccc(OCc3ccccc3)c2)CC1 | 56 | 1.8
Cc1cc(C(=O)/C=C(\O)C(=O)O)ccc1Cl | 94 | 4.7
O=C(O)/C(O)=C/C(=O)c1ccccc1Cl | > 100 | 17
O=C(O)/C(O)=C/C(=O)c1ccccc1F | > 100 | 58
COC(=O)/C(O)=C/C(=O)c1ccc(OC)c(OCc2ccccc2)c1 | > 100 | 16
O=C(CC(=O)c1cccc(OCc2ccccc2)c1)C(=O)OC1CCN(C(=O)C(=O)CC(=O)c2cccc(OCc3ccccc3)c2)CC1 | 91 | 3
O=C(CC(=O)c1cccc(OCc2ccccc2)c1)C(=O)NC1CCC(NC(=O)C(=O)CC(=O)c2cccc(OCc3ccccc3)c2)CC1 (stereo not drawn) | > 100 | 7
O=C(CC(=O)c1cccc(OCc2ccccc2)c1)C(=O)NC1CCN(C(=O)C(=O)CC(=O)c2cccc(OCc3ccccc3)c2)CC1 | 23 | < 0.4
O=C(CC(=O)c1ccc(C(F)(F)F)cc1)C(=O)N1CCN(C(=O)C(=O)CC(=O)c2ccc(C(F)(F)F)cc2)CC1 | > 100 | 25
O=C(O)/C(O)=C/C(=O)c1ccc(C(F)(F)F)cc1 | > 100 | 33
COc1ccc(C(=O)/C=C(\O)C(=O)O)cc1OCc1ccccc1 | 55 | < 0.4
COC(=O)/C(O)=C/C(=O)c1ccccc1F | > 100 | > 100
O=C(CC(=O)c1ccccc1F)C(=O)NC1CCC(NC(=O)C(=O)CC(=O)c2ccccc2F)CC1 (stereo not drawn) | > 100 | 55
O=C(CC(=O)c1ccccc1Cl)C(=O)N1CCN(C(=O)C(=O)CC(=O)c2ccccc2Cl)CC1 | > 100 | > 100
O=C(CC(=O)c1ccc(F)cc1)C(=O)NC1CCN(C(=O)C(=O)CC(=O)c2ccc(F)cc2)CC1 | > 100 | 88
O=C(CC(=O)c1ccc(F)cc1)C(=O)N1CCN(C(=O)C(=O)CC(=O)c2ccc(F)cc2)CC1 | > 100 | 29
COC(=O)/C(O)=C/C(=O)c1cccc(NC(=O)OCc2ccccc2)c1 | 99 | 7

SMILES | IC50 [1] [µM] | IC50 [2] [µM]
COC(=O)/C(O)=C/C(=O)c1cccc(Cc2ccccc2F)c1 | 26 | 0.6
COC(=O)/C(O)=C/C(=O)c1cccc(N(Cc2ccccc2)Cc2ccccc2)c1 | > 100 | > 100
O=C(O)/C(O)=C/C(=O)c1ccccc1 | > 100 | 24.2
COc1cccc(C(=O)CC(=O)C(=O)NC2CCC(NC(=O)C(=O)CC(=O)c3cccc(OC)c3)CC2)c1 (stereo not drawn) | > 100 | 26
COc1cccc(C(=O)CC(=O)C(=O)N2CCN(C(=O)C(=O)CC(=O)c3cccc(OC)c3)CC2)c1 | > 100 | 26
O=C(O)/C(O)=C/C(=O)c1ccc([N+](=O)[O-])cc1 | > 100 | 45
COC(=O)/C(O)=C/C(=O)c1ccc(F)cc1 | > 100 | > 100
O=C(CC(=O)c1ccc(F)cc1)C(=O)NC1CCC(NC(=O)C(=O)CC(=O)c2ccc(F)cc2)CC1 (stereo not drawn) | > 100 | 35.5
O=C(CC(=O)c1ccccc1Cl)C(=O)NC1CCN(C(=O)C(=O)CC(=O)c2ccccc2Cl)CC1 | 99 | 31
COC(=O)/C(O)=C/C(=O)c1cccc(OCc2ccccc2)c1 | > 100 | 14
O=C(O)/C(O)=C/C(=O)c1cccc(OCc2ccccc2)c1 | 19 | < 0.4
COc1cccc(C(=O)/C=C(\O)C(=O)O)c1 | > 100 | 27
O=C(CC(=O)c1ccc(C(F)(F)F)cc1)C(=O)NC1CCC(NC(=O)C(=O)CC(=O)c2ccc(C(F)(F)F)cc2)CC1 (stereo not drawn) | > 100 | 41
CCCCCC12CCC(C(=O)Nc3cccc(C(=O)CC(=O)C(=O)O)c3)(CC1)CC2 | > 100 | 14
COc1cccc(C(=O)CC(=O)C(=O)NC2CCN(C(=O)C(=O)CC(=O)c3cccc(OC)c3)CC2)c1 | > 100 | 53
CC(C)(C)OC(=O)N1CCC(NC(=O)/C(O)=C/C(=O)c2ccc(F)cc2)CC1 | > 100 | 100
O=C(CC(=O)c1ccccc1Cl)C(=O)NC1CCC(NC(=O)C(=O)CC(=O)c2ccccc2Cl)CC1 (stereo not drawn) | 92 | 30
